Compound activity deposited in PubChem by several laboratories.
A3A deaminase: inhibitors of human APOBEC3A DNA deaminase; P31941; recombinant A3A, FAM/TAMRA ssDNA deamination fluorescence; inhibition, % at 20 µM; 0.41% of 330,000 active;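 active = at least 40% inhibition at 20 µM here, with at most 30% in a related deaminase screen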;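 note: plate controls were A3A with DMSO for no effect and wells lacking A3A enzyme for full effect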
Keap1-Nrf2 PPI: Keap1-Nrf2 (human) interaction inhibition; inhibition, % at 9.4 µM; Keap1 Kelch-Nrf2 peptide fluorescence polarization, 1536-well; 0.15% of 340,000 active; AID 504523; in the data active = inhibition above about 12%;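 note: human Keap1 Kelch domain with fluorescein labeled Nrf2 9mer peptide probe; 0% = neutral control wells and 100% = peptide positive control; higher means more block of Keap1 binding to Nrf2 peptide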
Target sequence (Q14145 whole entry, looked up, the tested form may be a part): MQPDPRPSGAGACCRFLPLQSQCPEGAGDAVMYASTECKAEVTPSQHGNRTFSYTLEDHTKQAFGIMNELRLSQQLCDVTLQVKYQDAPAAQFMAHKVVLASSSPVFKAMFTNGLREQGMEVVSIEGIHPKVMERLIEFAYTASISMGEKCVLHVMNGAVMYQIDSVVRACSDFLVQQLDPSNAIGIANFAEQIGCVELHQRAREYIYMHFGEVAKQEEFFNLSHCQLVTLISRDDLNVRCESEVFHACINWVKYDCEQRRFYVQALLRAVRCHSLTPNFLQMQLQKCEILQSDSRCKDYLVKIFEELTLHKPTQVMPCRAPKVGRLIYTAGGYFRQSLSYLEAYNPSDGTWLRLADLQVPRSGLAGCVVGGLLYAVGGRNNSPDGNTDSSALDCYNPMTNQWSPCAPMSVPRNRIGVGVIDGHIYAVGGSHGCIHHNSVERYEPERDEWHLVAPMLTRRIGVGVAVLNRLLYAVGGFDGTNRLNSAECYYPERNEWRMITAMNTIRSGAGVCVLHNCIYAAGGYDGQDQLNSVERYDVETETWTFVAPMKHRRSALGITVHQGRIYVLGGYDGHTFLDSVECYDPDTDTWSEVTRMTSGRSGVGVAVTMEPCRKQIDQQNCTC
C-LANA FP: KSHV C-LANA DNA binding inhibition | MBP-C-LANA/FAM-LBS DNA binding, fluorescence polarization | inhibition, % at 9 µM | 0.078% of 340,000 active;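 active = highest replicate inhibition at or above 60% at 9 µM, even if other replicates fall short; inactive = all replicates below 60% inhibition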;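 note: 0% = neutral control wells and 100% = 4 µM acridine orange control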
APOBEC3G inh: blocks human APOBEC3G single-stranded DNA deamination; inhibition, % at 20 µM; AID 493012; recombinant A3G, ssDNA deamination FAM/TAMRA fluorescence; 0.28% of 330,000 active;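 active = inhibition of at least 40% at 20 µM, with no more than 30% in the related APOBEC3A deaminase screen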;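 note: plate controls were DMSO wells with A3G for no effect and wells lacking A3G enzyme for full effect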
CAL PDZ FP-1: CAL PDZ (human) peptide binding inhibition | Q9HD26 | purified CAL PDZ, TMR-peptide fluorescence polarization, 1 h | inhibition, % at 24.9 µM | 0.92% of 300,000 active;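 active = mean inhibition of at least 30% with at least half of replicates also reaching 30%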;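 note: 0% = DMSO neutral control and 100% = excess unlabeled competitor peptide PRC23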
CAL PDZ FP-2: inhibitors of human CAL PDZ peptide binding | AID 504414 | 0.02% of 330,000 active | inhibition, % at 20 µM | purified CAL PDZ, TMR-peptide fluorescence polarization, 1 h | Q9HD26;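 active = highest replicate inhibition of at least 40%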;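 note: plate controls were DMSO neutral control wells for no effect and unlabeled competitor peptide control wells for full effect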
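Read-out basis: mP drop reported as inhibition | Assay system: Tagged CAL PDZ protein CerCALP, purified | Benchmarks: Unlabelled peptide for full inhibition, DMSO wells as neutral | Schedule: 1 h incubation at room temperature before polarization reading | Buffer or medium: Sodium phosphate/NaCl buffer pH 7.4 with TCEP, IgG, Thesit | Doses: Single point, 20 µM | Measured by: Fluorescence polarization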
A3G conf: confirmation of human APOBEC3G DNA deaminase inhibitors | AID 493152 | inhibition, % at 20 µM | recombinant A3G ssDNA deaminase, UDG/FAM-TAMRA fluorescence | shares compounds with APOBEC3G inh | 72% of 890 active;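 active = inhibition reaching a set limit in any replicate at 20 µM, the limit being 80% of the first screen's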
UDG ctr A3G: inhibits E. coli UDG, flagging false APOBEC3G inhibitors; inhibition, % at 20 µM; shares compounds with APOBEC3G inh; UDG counterscreen, FAM/TAMRA oligo fluorescence; 710 tested, under 10 active;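 active = compounds giving 40% or more inhibition at 20 µM in any one of the three replicates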;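 note: plate controls were DMSO wells with UDG and oligo for no effect and DMSO wells lacking both for full effect; inhibitors lower the FAM signal released by uracil excision and alkaline cleavage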
Numbers without * were called inactive; x = no result given. Compounds with a hit are over-represented: about 1.7% of the library has one in this group of screens.

SMILES	A3A deaminase	Keap1-Nrf2 PPI	C-LANA FP	APOBEC3G inh	CAL PDZ FP-1	CAL PDZ FP-2	A3G conf	UDG ctr A3G
O=C(COC(=O)c1ccc2c(c1)C(=O)N(Cc1ccncc1)C2=O)Nc1cccc2ccccc12	1.2	-2.6	-1.4	2.0	0.6	-0.2	x	x
Cc1ccc(S(=O)(=O)N2CCOCC2)cc1-c1n[nH]c(=S)n1-c1ccccc1	-6.5	4.0	-0.3	32.1	-7.0	-1.4	x	x
CCOC(=O)c1sc(N)c(C(=O)Nc2ccccc2OC)c1C	-0.6	-3.6	0.4	51.1*	x	-0.7	67.3*	-3.1
CC1=NN2C(=N)/C(=C\c3cc(C)n(Cc4ccccc4)c3C)C(=O)N=C2S1	4.4	x	x	-0.4	x	x	x	x
CC(=O)Nc1ccc(S(=O)(=O)NC2(C(F)(F)F)C(=O)Nc3c2c(=O)[nH]c(=O)n3Cc2cccnc2)cc1 (centres undefined)	1.1	-8.8	0.4	-1.6	-0.2	-2.3	x	x
Cc1ccc(/C([O-])=C(/C(=S)Nc2ccc(SC(F)F)cc2)[n+]2ccccc2)cc1[N+](=O)[O-]	-3.1	0.6	0.3	-6.4	x	-0.9	x	x
CCC1CCCCN1C(=S)NC(=O)c1cccc([N+](=O)[O-])c1 (centres undefined)	-0.2	1.5	0.7	-1.2	-4.2	-0.7	x	x
S=c1[nH]nc(-c2ccco2)n1Cc1ccccc1	-1.1	0.9	-1.4	50.8*	0.1	-0.4	72.7*	-3.3
Cc1c(C(=O)Nc2ccc(F)cc2)sc2ncn(CC(=O)N3CCCCC3)c(=O)c12	-14.8	-1.3	0.0	-6.7	2.6	0.1	x	x
CCOC(=O)N1CCN(C(=O)N2CCOCC2)CC1	-3.9	1.0	-2.0	-5.0	-1.5	-1.3	x	x
COC(=O)/C(=C/Nc1ccccc1)[N+](=O)[O-]	-0.4	-1.0	-0.3	-3.1	3.8	-1.7	x	x
COc1ccc(-n2nnc3c(SC(C(C)=O)C(=O)N(C)C)ncnc32)cc1 (centres undefined)	-1.4	-4.5	-0.4	51.4*	-9.0	-2.1	4.6	-6.1
COc1ccc(NC(=O)c2noc3c2CCC3)cc1	32.4	-1.8	2.7	16.2	-5.0	x	x	x
Cc1ccnc(NC(=O)CNC(=O)c2sc3ccccc3c2Cl)c1	-3.8	-5.8	-0.6	-11.5	-7.1	-0.3	x	x
Cc1nc2c(=O)[nH]c(=S)n(C)c2nc1C	-1.7	-2.2	-0.4	52.3*	-3.7	-0.6	19.6	-34.9
CCN(CC)c1ccc(NC(=O)c2ccc(=O)[nH]c2)cc1S(=O)(=O)Nc1ccccc1OC	-1.3	-2.4	0.3	55.6*	x	-0.7	37.8*	-3.1
Cc1ccccc1-n1sc2cc(F)ccc2c1=O	12.6	3.5	0.5	75.2*	0.9	-0.8	81.1*	-3.0
Nc1nnc(SC2CC(=O)N(c3ccccc3)C2=O)s1 (centres undefined)	0.1	-1.2	0.2	41.7*	2.7	-1.8	25.3	x
Cc1nc2ccc(NS(=O)(=O)c3ccc(F)c(C)c3)cc2[nH]1	1.0	-2.4	-1.2	-2.6	1.5	-1.2	x	x
COc1ccccc1CNC(=O)c1ccc(NS(C)(=O)=O)cc1	1.3	-2.0	-2.2	-3.4	-4.6	-1.7	x	x
N#Cc1cc(-c2ccccc2)[nH]c1-c1nccc2ccccc12	2.2	-5.7	0.8	41.4*	-4.9	-2.8	1.1	x
CCC(Sc1nc2ccccc2s1)C(=O)Nc1nnc(C)s1 (centres undefined)	-5.1	-6.2	-0.5	-4.0	x	-0.9	x	x
COc1ccc(CN2CCNC(=O)C2CC(=O)N(Cc2nccn2C)C(C)C)c(OC)c1 (centres undefined)	23.6	-4.0	0.3	43.3*	4.0	-4.0	15.6*	-3.6
S=C1NCN(Cc2ccco2)CN1	-5.1	-1.9	0.2	-10.1	-4.5	-0.9	x	x
CC1(C)OC(=O)C(=Cc2ccc(-c3ccc(S(N)(=O)=O)cc3)o2)C(=O)O1	18.0	0.6	-1.0	40.4*	-3.1	0.6	46.8*	x
SMILES	A3A deaminase	Keap1-Nrf2 PPI	C-LANA FP	APOBEC3G inh	CAL PDZ FP-1	CAL PDZ FP-2	A3G conf	UDG ctr A3G
O=C(CCN1C(=O)/C(=C/c2ccc(Cl)cc2)SC1=S)Nc1ccc(C(=O)O)cc1	-4.0	5.9	2.0	40.1*	-4.8	x	-5.5	-3.2
COc1cc(NC(=S)Nc2ccc(N(C)C(C)=O)cc2)cc(OC)c1	0.7	-0.5	1.7	-7.7	-0.7	-7.8	x	x
O=S(=O)(NCC(c1ccc2c(c1)OCO2)N1CCN(c2ccccc2)CC1)c1ccccc1 (centres undefined)	-3.4	-1.1	1.3	-8.8	-5.5	-2.4	x	x
O=c1c2cc(F)ccc2sn1-c1ccccc1	3.0	-1.1	-2.1	85.6*	1.5	-0.9	88.2*	-3.1
Cc1ccc(C(=O)NN(CCC(=O)NC(C)(C)C)C2=NS(=O)(=O)c3ccccc32)cc1	2.2	-3.5	-0.1	-1.2	0.0	-0.8	x	x
COc1ccc(/C=C/C(=O)NNc2c(F)c(F)cc(F)c2F)cc1OC	-0.1	-3.4	0.1	59.9*	-2.4	-1.2	3.6	-3.5
Cc1ccc(NNC(=O)c2cc(C(C)(C)C)nn2Cc2ccccc2)cc1	-3.5	0.7	1.9	30.6	-7.7	-0.4	x	x
CCOC(=O)CCSc1n[nH]c(=S)s1	0.0	-1.2	-1.5	23.2	7.6	-0.3	x	x
N#C/C(=C(/O)COc1ccc(Cl)cc1)c1nc2ccccc2s1	-2.7	4.2	-0.4	57.4*	-0.4	-0.2	-2.2	0.6
C=CCn1c(-c2ccc([N+](=O)[O-])cc2)n[nH]c1=S	-5.8	0.7	0.0	45.4*	-1.6	0.0	78.1*	0.4
CCOCCCn1c(-c2ccc(Cl)cc2)n[nH]c1=S	0.4	1.3	-0.8	53.0*	-0.8	1.2	61.7*	-3.5
C(=N/N1CCN(c2ccccc2)CC1)/c1ccncc1	-3.3	-4.9	-0.1	42.8*	2.0	-1.7	-6.6	-3.8
Cc1cc(=O)n2nc(-c3ccccc3)sc2c1C#N	-3.1	-1.1	-2.3	55.3*	0.6	0.5	68.9*	2.7
CN(C)C(=O)c1ccc(-c2nnc(OCc3nc4ccccc4n3C)c3ccccc23)cc1	x	0.9	-0.2	x	-3.6	-2.5	x	x
C/C(N)=C(/C#N)C(=O)COc1ncnc2ccccc12	6.8	2.1	-0.8	-2.3	-5.4	-0.1	x	x
COc1ccc(CN(C(=O)Cn2nnc(-c3ccc(C)o3)n2)C(C(=O)NCC2CCCO2)c2ccco2)cc1 (centres undefined)	-0.4	-3.9	-1.2	-4.6	1.5	-2.1	x	x
COc1cccc(C(=O)NCc2n[nH]c(=S)n2-c2cccc(C)c2)c1	0.3	0.1	-2.7	47.1*	-3.5	-1.4	60.8*	-3.4
COc1cc(/C=N/n2c(-c3cc(C)[nH]n3)n[nH]c2=S)cc(OC)c1OC	-6.0	-0.5	0.5	46.5*	33.7*	-1.9	75.7*	-0.6
Cc1cc(S(=O)(=O)N(Cc2ccccn2)Cc2ccco2)ccc1-n1cnnn1	1.6	-2.4	-0.4	50.3*	-4.1	-0.6	0.7	x
c1cncc(-c2nnc(-c3cccnc3)nn2)c1	6.6	-1.2	0.1	44.0*	-0.7	-1.0	22.1*	-0.8
C(=N\NC1=Nc2cccc3cccc1c23)/c1ccccc1	2.7	-2.6	-1.5	40.5*	-0.9	1.9	-1.2	x
